The source of these data is ChEMBL document CHEMBL1155459, “On-bead screening of a combinatorial fumaric acid derived peptide library yields antiplasmodial cysteine protease inhibitors with unusual peptide sequences” (J Med Chem, 2009).

Peptide text beside a SMILES is read from it.

The nature of assay [1]: Inhibition of Plasmodium falciparum falcipain-2 after 12 hrs by fluorescence spectroscopy-based on-bead assay. Also on record: concentration or dose not given beside the values. The settings on record: concentration not given here. The essentials:
(§1)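 Library members on resin (PEGA, theoretical loading 0.40 mmol/g; added as DMSO suspension, 0.64 mM final inhibitor) preincubated with enzyme 12 h, then Cbz-Phe-Arg-AMC 40 μM added; AMC release followed by fluorescence (ex 380/em 460 nm). Kinetics compared with inhibitor-free amino-PEGA resin.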

Assay [2] has as its target Rhodesain (Trypanosoma brucei rhodesiense) (UniProt Q95PM0). The assay is described as follows: Inhibition of Trypanosoma brucei rhodesiense rhodesain after 12 hrs by fluorescence spectroscopy-based on-bead assay. Further details: concentration or dose not given beside the values. The settings on record: concentration not given here. The essentials: as §1

Sequence of Rhodesain (Trypanosoma brucei rhodesiense) (Q95PM0 1-450): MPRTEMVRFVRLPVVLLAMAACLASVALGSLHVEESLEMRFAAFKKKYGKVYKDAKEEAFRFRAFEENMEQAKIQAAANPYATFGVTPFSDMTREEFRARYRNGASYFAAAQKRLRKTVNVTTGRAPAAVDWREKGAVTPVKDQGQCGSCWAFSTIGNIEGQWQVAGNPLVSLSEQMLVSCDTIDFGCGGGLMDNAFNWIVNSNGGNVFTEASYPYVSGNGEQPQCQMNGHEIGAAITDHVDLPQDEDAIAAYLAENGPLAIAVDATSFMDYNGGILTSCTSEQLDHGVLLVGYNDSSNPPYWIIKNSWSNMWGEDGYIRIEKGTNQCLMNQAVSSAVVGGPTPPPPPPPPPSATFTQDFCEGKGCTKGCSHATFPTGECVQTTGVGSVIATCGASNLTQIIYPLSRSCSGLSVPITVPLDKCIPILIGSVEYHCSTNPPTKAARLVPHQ

In the case of `CC(C)C[C@H](NC(=O)[C@@H](NC(=O)[C@H](CCC(N)=O)NC(=O)/C=C/C(=O)N[C@@H](C)C(=O)NCC(=O)N[C@@H](Cc1ccccc1)C(=O)O)C1CCCCC1)C(=O)N[C@H](C(N)=O)C(C)C` (HELM PEPTIDE1{[C[C@H](NC(=O)/C=C/C(=O)[*:2])C(=O)NCC(=O)N[C@@H](Cc1ccccc1)C(=O)O].Q.[O=C([C@@H](N[*:1])C1CCCCC1)[*:2]].L.V.[am]}$$$$V2.0), the inhibition in assay [1] is 47%; in assay [2], 52%.
For `CC(C)[C@H](NC(=O)[C@@H](NC(=O)[C@@H](NC(=O)[C@H](CCC(N)=O)NC(=O)/C=C/C(=O)N[C@@H](C)C(=O)NCC(=O)N[C@@H](Cc1ccccc1)C(=O)O)C1CCCCC1)C(C)C)C(N)=O` (HELM PEPTIDE1{[C[C@H](NC(=O)/C=C/C(=O)[*:2])C(=O)NCC(=O)N[C@@H](Cc1ccccc1)C(=O)O].Q.[O=C([C@@H](N[*:1])C1CCCCC1)[*:2]].V.V.[am]}$$$$V2.0), the inhibition in assay [1] was 47%; in assay [2], 43%.
The like results for `CC(C)[C@H](NC(=O)[C@H](C)NC(=O)[C@@H](NC(=O)[C@H](CCC(N)=O)NC(=O)/C=C/C(=O)N[C@@H](C)C(=O)NCC(=O)N[C@@H](Cc1ccccc1)C(=O)O)c1ccccc1)C(N)=O` (HELM PEPTIDE1{[C[C@H](NC(=O)/C=C/C(=O)[*:2])C(=O)NCC(=O)N[C@@H](Cc1ccccc1)C(=O)O].Q.[Phg].A.V.[am]}$$$$V2.0) were, in that order, 55% and 12%.
The like results for `CC(C)C[C@H](NC(=O)[C@@H](NC(=O)[C@H](CCC(N)=O)NC(=O)/C=C/C(=O)N[C@@H](C)C(=O)NCC(=O)N[C@@H](Cc1ccccc1)C(=O)O)c1ccccc1)C(=O)N[C@H](C(N)=O)C(C)C` (HELM PEPTIDE1{[C[C@H](NC(=O)/C=C/C(=O)[*:2])C(=O)NCC(=O)N[C@@H](Cc1ccccc1)C(=O)O].Q.[Phg].L.V.[am]}$$$$V2.0) were, in that order, 30% and 68%.
The like results for `CC(C)[C@H](NC(=O)[C@@H](NC(=O)[C@@H](NC(=O)[C@H](CCC(N)=O)NC(=O)/C=C/C(=O)N[C@@H](C)C(=O)NCC(=O)N[C@@H](Cc1ccccc1)C(=O)O)c1ccccc1)C(C)C)C(N)=O` (HELM PEPTIDE1{[C[C@H](NC(=O)/C=C/C(=O)[*:2])C(=O)NCC(=O)N[C@@H](Cc1ccccc1)C(=O)O].Q.[Phg].V.V.[am]}$$$$V2.0) were, in that order, 46% and 34%.
`CC(=O)NC[C@H](NC(=O)/C=C/C(=O)N[C@@H](C)C(=O)NCC(=O)N[C@@H](Cc1ccccc1)C(=O)O)C(=O)N[C@@H](Cc1ccccc1)C(=O)N[C@@H](C)C(=O)N[C@H](C(N)=O)C(C)C` (HELM PEPTIDE1{[C[C@H](NC(=O)/C=C/C(=O)[*:2])C(=O)NCC(=O)N[C@@H](Cc1ccccc1)C(=O)O].[O=C([C@H](CN[*:3])N[*:1])[*:2]].F.A.V.[am]}|PEPTIDE2{[ac]}$PEPTIDE1,PEPTIDE2,2:R3-1:R2$$$V2.0): the inhibition was 13% in assay [1] and 17% in assay [2].
The like results for `CC(=O)NC[C@H](NC(=O)/C=C/C(=O)N[C@@H](C)C(=O)NCC(=O)N[C@@H](Cc1ccccc1)C(=O)O)C(=O)N[C@@H](Cc1ccccc1)C(=O)N[C@@H](CC(C)C)C(=O)N[C@H](C(N)=O)C(C)C` (HELM PEPTIDE1{[C[C@H](NC(=O)/C=C/C(=O)[*:2])C(=O)NCC(=O)N[C@@H](Cc1ccccc1)C(=O)O].[O=C([C@H](CN[*:3])N[*:1])[*:2]].F.L.V.[am]}|PEPTIDE2{[ac]}$PEPTIDE1,PEPTIDE2,2:R3-1:R2$$$V2.0) were, in that order, 43% and 52%.
For the compound `CC(=O)NC[C@H](NC(=O)/C=C/C(=O)N[C@@H](C)C(=O)NCC(=O)N[C@@H](Cc1ccccc1)C(=O)O)C(=O)N[C@@H](Cc1ccccc1)C(=O)N[C@H](C(=O)N[C@H](C(N)=O)C(C)C)C(C)C` (HELM PEPTIDE1{[C[C@H](NC(=O)/C=C/C(=O)[*:2])C(=O)NCC(=O)N[C@@H](Cc1ccccc1)C(=O)O].[O=C([C@H](CN[*:3])N[*:1])[*:2]].F.V.V.[am]}|PEPTIDE2{[ac]}$PEPTIDE1,PEPTIDE2,2:R3-1:R2$$$V2.0), the inhibition in assay [1] was found to be 32%; in assay [2], 44%.
With `CC[C@H](C)[C@H](NC(=O)[C@H](CNC(C)=O)NC(=O)/C=C/C(=O)N[C@@H](C)C(=O)NCC(=O)N[C@@H](Cc1ccccc1)C(=O)O)C(=O)N[C@@H](C)C(=O)N[C@H](C(N)=O)C(C)C` (HELM PEPTIDE1{[C[C@H](NC(=O)/C=C/C(=O)[*:2])C(=O)NCC(=O)N[C@@H](Cc1ccccc1)C(=O)O].[O=C([C@H](CN[*:3])N[*:1])[*:2]].I.A.V.[am]}|PEPTIDE2{[ac]}$PEPTIDE1,PEPTIDE2,2:R3-1:R2$$$V2.0), the inhibition in assay [1] came to 28%; in assay [2], 26%.
As for `CC[C@H](C)[C@H](NC(=O)[C@H](CNC(C)=O)NC(=O)/C=C/C(=O)N[C@@H](C)C(=O)NCC(=O)N[C@@H](Cc1ccccc1)C(=O)O)C(=O)N[C@@H](CC(C)C)C(=O)N[C@H](C(N)=O)C(C)C` (HELM PEPTIDE1{[C[C@H](NC(=O)/C=C/C(=O)[*:2])C(=O)NCC(=O)N[C@@H](Cc1ccccc1)C(=O)O].[O=C([C@H](CN[*:3])N[*:1])[*:2]].I.L.V.[am]}|PEPTIDE2{[ac]}$PEPTIDE1,PEPTIDE2,2:R3-1:R2$$$V2.0), the inhibition in assay [1] amounted to 32%; in assay [2], 61%.
In the case of `CC[C@H](C)[C@H](NC(=O)[C@H](CNC(C)=O)NC(=O)/C=C/C(=O)N[C@@H](C)C(=O)NCC(=O)N[C@@H](Cc1ccccc1)C(=O)O)C(=O)N[C@H](C(=O)N[C@H](C(N)=O)C(C)C)C(C)C` (HELM PEPTIDE1{[C[C@H](NC(=O)/C=C/C(=O)[*:2])C(=O)NCC(=O)N[C@@H](Cc1ccccc1)C(=O)O].[O=C([C@H](CN[*:3])N[*:1])[*:2]].I.V.V.[am]}|PEPTIDE2{[ac]}$PEPTIDE1,PEPTIDE2,2:R3-1:R2$$$V2.0), the inhibition in assay [1] is 52%; in assay [2], 49%.
As to `CC(=O)NC[C@H](NC(=O)/C=C/C(=O)N[C@@H](C)C(=O)NCC(=O)N[C@@H](Cc1ccccc1)C(=O)O)C(=O)N[C@@H](CC(C)C)C(=O)N[C@@H](C)C(=O)N[C@H](C(N)=O)C(C)C` (HELM PEPTIDE1{[C[C@H](NC(=O)/C=C/C(=O)[*:2])C(=O)NCC(=O)N[C@@H](Cc1ccccc1)C(=O)O].[O=C([C@H](CN[*:3])N[*:1])[*:2]].L.A.V.[am]}|PEPTIDE2{[ac]}$PEPTIDE1,PEPTIDE2,2:R3-1:R2$$$V2.0), the inhibition in assay [1] worked out at 28%; in assay [2], 19%.
The like results for `CC(=O)NC[C@H](NC(=O)/C=C/C(=O)N[C@@H](C)C(=O)NCC(=O)N[C@@H](Cc1ccccc1)C(=O)O)C(=O)N[C@@H](CC(C)C)C(=O)N[C@@H](CC(C)C)C(=O)N[C@H](C(N)=O)C(C)C` (HELM PEPTIDE1{[C[C@H](NC(=O)/C=C/C(=O)[*:2])C(=O)NCC(=O)N[C@@H](Cc1ccccc1)C(=O)O].[O=C([C@H](CN[*:3])N[*:1])[*:2]].L.L.V.[am]}|PEPTIDE2{[ac]}$PEPTIDE1,PEPTIDE2,2:R3-1:R2$$$V2.0) were, in that order, 41% and 63%.
In the case of `CC(=O)NC[C@H](NC(=O)/C=C/C(=O)N[C@@H](C)C(=O)NCC(=O)N[C@@H](Cc1ccccc1)C(=O)O)C(=O)N[C@@H](CC(C)C)C(=O)N[C@H](C(=O)N[C@H](C(N)=O)C(C)C)C(C)C` (HELM PEPTIDE1{[C[C@H](NC(=O)/C=C/C(=O)[*:2])C(=O)NCC(=O)N[C@@H](Cc1ccccc1)C(=O)O].[O=C([C@H](CN[*:3])N[*:1])[*:2]].L.V.V.[am]}|PEPTIDE2{[ac]}$PEPTIDE1,PEPTIDE2,2:R3-1:R2$$$V2.0), the figures for the inhibition in assay [1] and in assay [2] were 35% and 60%, respectively.
As for `CC(=O)NC[C@H](NC(=O)/C=C/C(=O)N[C@@H](C)C(=O)NCC(=O)N[C@@H](Cc1ccccc1)C(=O)O)C(=O)N[C@H](C(=O)N[C@@H](C)C(=O)N[C@H](C(N)=O)C(C)C)c1ccccc1` (HELM PEPTIDE1{[C[C@H](NC(=O)/C=C/C(=O)[*:2])C(=O)NCC(=O)N[C@@H](Cc1ccccc1)C(=O)O].[O=C([C@H](CN[*:3])N[*:1])[*:2]].[Phg].A.V.[am]}|PEPTIDE2{[ac]}$PEPTIDE1,PEPTIDE2,2:R3-1:R2$$$V2.0), the inhibition in assay [1] was 35%; in assay [2], 34%.
Consider `CC(=O)NC[C@H](NC(=O)/C=C/C(=O)N[C@@H](C)C(=O)NCC(=O)N[C@@H](Cc1ccccc1)C(=O)O)C(=O)N[C@H](C(=O)N[C@@H](CC(C)C)C(=O)N[C@H](C(N)=O)C(C)C)c1ccccc1` (HELM PEPTIDE1{[C[C@H](NC(=O)/C=C/C(=O)[*:2])C(=O)NCC(=O)N[C@@H](Cc1ccccc1)C(=O)O].[O=C([C@H](CN[*:3])N[*:1])[*:2]].[Phg].L.V.[am]}|PEPTIDE2{[ac]}$PEPTIDE1,PEPTIDE2,2:R3-1:R2$$$V2.0), for which the inhibition is 52% in assay [1] and 56% in assay [2].
The like results for `CC(=O)NC[C@H](NC(=O)/C=C/C(=O)N[C@@H](C)C(=O)NCC(=O)N[C@@H](Cc1ccccc1)C(=O)O)C(=O)N[C@H](C(=O)N[C@H](C(=O)N[C@H](C(N)=O)C(C)C)C(C)C)c1ccccc1` (HELM PEPTIDE1{[C[C@H](NC(=O)/C=C/C(=O)[*:2])C(=O)NCC(=O)N[C@@H](Cc1ccccc1)C(=O)O].[O=C([C@H](CN[*:3])N[*:1])[*:2]].[Phg].V.V.[am]}|PEPTIDE2{[ac]}$PEPTIDE1,PEPTIDE2,2:R3-1:R2$$$V2.0) were, in that order, 20% and 36%.
Take `CC(C)[C@H](NC(=O)[C@H](C)NC(=O)[C@H](Cc1ccccc1)NC(=O)[C@H](C)NC(=O)/C=C/C(=O)NCC(=O)NCC(=O)N[C@@H](Cc1ccccc1)C(=O)O)C(N)=O` (HELM PEPTIDE1{[O=C(/C=C/C(=O)[*:2])NCC(=O)NCC(=O)N[C@@H](Cc1ccccc1)C(=O)O].A.F.A.V.[am]}$$$$V2.0): the inhibition in assay [1] is 44%; in assay [2], 45%.
The like results for `CC(C)C[C@H](NC(=O)[C@H](Cc1ccccc1)NC(=O)[C@H](C)NC(=O)/C=C/C(=O)NCC(=O)NCC(=O)N[C@@H](Cc1ccccc1)C(=O)O)C(=O)N[C@H](C(N)=O)C(C)C` (HELM PEPTIDE1{[O=C(/C=C/C(=O)[*:2])NCC(=O)NCC(=O)N[C@@H](Cc1ccccc1)C(=O)O].A.F.L.V.[am]}$$$$V2.0) were, in that order, 68% and 67%.
